{"source": "ChEMBL document CHEMBL2062518", "about": "“Total synthesis and biological evaluation of transvalencin Z” (J Nat Prod, 2012)"}
{"system": "Mycobacterium tuberculosis variant bovis BCG", "assay": "Antimicrobial activity against Mycobacterium bovis BCG TMC1011 Pasteur ATCC 35734 after 24 to 48 hrs", "type": "functional", "in_short": "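Streaked from frozen glycerol stock onto nutrient agar (1.5% agar), 37 °C, 24 h. Single colonies were grown in nutrient broth to OD600 1.0 and diluted to OD600 0.003. Cells were exposed to compound at varying concentrations from DMSO stocks (1% DMSO). Growth was read at 600 nm at 24 and 48 h, with 690 nm background subtracted and normalised to DMSO controls.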", "units": {"MIC99": "µM"}}
{"smiles": "O=CNCCCC[C@H](NC(=O)[C@@H]1COC(c2ccccc2O)=N1)C(=O)O", "MIC99": "> 100"}
{"smiles": "O=CNCCCC[C@@H](NC(=O)[C@H]1COC(c2ccccc2O)=N1)C(=O)O", "MIC99": "> 100"}
{"smiles": "O=CNCCCC[C@H](NC(=O)[C@H]1COC(c2ccccc2O)=N1)C(=O)O", "MIC99": "> 100"}
{"smiles": "O=CNCCCC[C@@H](NC(=O)[C@@H]1COC(c2ccccc2O)=N1)C(=O)O", "MIC99": "> 100"}
